This is an account of results in the EternaBench riboswitch data.

Usually apparent Kd stands for the concentration giving half-maximal binding under the conditions of the assay.

This data set concerns MS2 coat protein. Nature of the data set: apparent Kd, MS2 coat protein; higher = weaker binding; RNA-MaP array; FMN 200 µM where present. Summed up: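 Green signal from SNAP-549-labelled MS2 coat protein was normalised to red-channel RNA signal and to the median Fmax of control clusters. The protein was titrated from 0.7 or 1.5 nM, doubling to 3 µM, without and then with constant ligand, over designs transcribed by stalled E. coli RNA polymerase on Illumina sequencing-chip clusters, in 100 mM Tris-HCl pH 7.5, 80 mM KCl, 4 mM MgCl2, BSA, DTT, yeast tRNA and Tween-20. The apparent Kd is the median of filtered per-cluster binding-curve fits.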

The mark [1] stands for this setting: designed as: OFF switch for flavin mononucleotide, no ligand.
Where [2] appears, read: ligand present: flavin mononucleotide, designed as: OFF switch for flavin mononucleotide.
[3] abbreviates: designed as: ON switch for flavin mononucleotide, no ligand.
[4] abbreviates: ligand present: flavin mononucleotide, designed as: ON switch for flavin mononucleotide.

For “CUAUCUUGCAAGGAUAUGCAAUUUAUUAUUUAUGCAGAAGGUGCUACAUGAGGAUCACCCAUGUUUCUGGGUUU”, the “apparent Kd” value reads like this: under setting [1], 134 nM; under setting [2], 257 nM.

“UAGGCGAACAUGAGGAUCACCCAUGUACGCGGUAUAUGAGCGAGAAGGGUAUGAUGUGUGGUCCUACAGGAUAUCGCUAAUAAA”: the “apparent Kd” value came out at 26.2 nM under setting [3] and 6.52 nM under setting [4].

Take “GUCGUGCAGCUUUGCUGUACGAGUACAUGAGGAUCACCCAUGUAGGAUAUGGUACGCUUUGCGUGCCAGAAGGACGUGCGUUGG”: the “apparent Kd” value was determined as 48 nM under setting [1] and 134 nM under setting [2].

For the sequence “UUGUUAGGGAGAGGAUAUUGACAUGAGGAUCACCCAUGUAUUUGGGAGUGUUUACUGAAUUCUUACGAGAAGGCUUACGAAAUU”, the “apparent Kd” value runs as follows: under setting [1], 329 nM; under setting [2], 246 nM.

Consider “UGUUGUAUUACAGGAUAUCUGUUAUUUUUAUUUAGAGAAGGGUAUUCACAUGAGGAUCACCCAUGUAUAUACGAGGAAGUUGUG”, for which the “apparent Kd” value was 57.3 nM under setting [3] and 61.4 nM under setting [4].

Turning to “AAAAGGUUAGGAUAUGCGUGGAAAAAGUGUAUCUAAAAAAAACAUGAGGAUCACCCAUGUAGAAGGGACUUAAA”, the “apparent Kd” value reads like this: under setting [1], 45.3 nM; under setting [2], 44 nM.

As to “UGAUAGGACAGAGGAUAUACGUAUAAUUCCUUCAACAUGAGGAUCACCCAUGUAGAAGGCUGUCCUAUCUAAGUCGGAAACGAC”, the “apparent Kd” value runs as follows: under setting [1], 4.81 nM; under setting [2], 5.33 nM.

Take “ACAUAAAUUCGAGGAUAUCGGUGAUAUAAUUUACGAGAAGGCGAUAAUAGUUAUAAACUUAUAGACAUGAGGAUCACCCAUGUA”: the “apparent Kd” value was determined as 30.2 nM under setting [3] and 28.3 nM under setting [4].

In the case of “AUAAUUUUAUAUAUCUUUUUAAUCAGAAGGCAUAACAUGAGGAUCACCCAUGUAUAUUAUAGUUAUGAGGAUAUGAUUUGGUUA”, the “apparent Kd” value came to 8.94 nM under setting [1] and 11.3 nM under setting [2].

Regarding “GCGCAAGCAUGAGGAUAUGUAUUAAAUAAUAAUACAGAAGGCAUGUCAAAUGACAUGAGGAUCACCCAUGUUGGCAAACUGCGC”, the “apparent Kd” value runs as follows: under setting [3], 46.4 nM; under setting [4], 13 nM.

For the sequence “AAAUUUAACGAAGGAUAUGCUGACAUGAGGAUCACCCAUGUGUGCUUUGUGUUGCUGAAAUUGGAGCAGAAGGUCGUAUACAUA”, the “apparent Kd” value under setting [1] was determined as 101 nM and the “apparent Kd” value under setting [2] came to 148 nM.

For the sequence “GGUACUCAAAGAGUACCAAUACGAACAUGAGGAUCACCCAUGUAGGAUAUGCUACUCAAAGAGUAGCAGAAGGACAUGUGCCUC”, the “apparent Kd” value by setting is: under setting [1], 418 nM; under setting [2], 38.5 nM.

On to “AUCAGCUCGUCAGGAUAUACGUCACUGCGUCAGCAGUGUGGUAAGAACACAUGAGGAUCACCCAUGUAGAAGGGACGAGCUGAU”, for which the “apparent Kd” value is, setting by setting: under setting [1], 6.31 nM; under setting [2], 7.81 nM.

Regarding “UCAUAUAUACAAGGAUAUCAAUUAUUUACACAUCCUACAUGAGGAUCACCCAUGUUUUAAUAUUUUGAGAAGGUGUAAUGUCGG”, the “apparent Kd” value under setting [3] worked out at 24 nM and the “apparent Kd” value under setting [4] is 30.7 nM.

As for “UGUUGAUAGCAGAAGGACAUGAGGAUCACCCAUGUAAGGUUACAAAUAUAUGUAGGAUAUGCUAUUGACUAAGAGUGAGCGUUC”, the “apparent Kd” value runs as follows: under setting [1], 8.88 nM; under setting [2], 39.5 nM.

Turning to “AAUAUAAGAGCUGGUAAUCUCAAAACAUGAGGAUCACCCAUGUAGGAUAUCAGCACGAUAAGUGCUGAGAAGGACAUCCAGCUC”, the “apparent Kd” value runs as follows: under setting [1], 14.3 nM; under setting [2], 16.7 nM.

Regarding “AUAUCCUUUUUAUACAUGAGGAUCACCCAUGUUUUUCUUACGUAGGAUAUCGUUGUUUUUUUUUACGAGAAGGACGUAGAAUGU”, the “apparent Kd” value runs as follows: under setting [3], 23.6 nM; under setting [4], 23.9 nM.

Take “ACAUGUUUUACAGGAUAUGUUAUACAAUAAACAAUCAGUUAUUAUGAUUUUACAGAAGGGUAUACAUGAGGAUCACCCAUGUUA”: the “apparent Kd” value reads like this: under setting [1], 23 nM; under setting [2], 19.1 nM.

As for “GUUAUGCAGCAGGAUAUCCAUCCGCGGUAUGGUGGAGAAGGGCUGACAUGAGGAUCACCCAUGUGCGUCCUAGG”, the “apparent Kd” value is, setting by setting: under setting [1], 39.9 nM; under setting [2], 104 nM.

Turning to “UUGUUGUCAGGAUAUCGUUAAUUUAAUUGUUUGUAUUAGUUCGAGAAGGGACAUGAGGAUCACCCAUGUUUUUU”, the “apparent Kd” value runs as follows: under setting [1], 25.6 nM; under setting [2], 51.5 nM.

For the sequence “GUGCGGUGAGGAUAUACGUAGGUGAAAAUCUGUGUGCUCCUACAUGAGGAUCACCCAUGUAGAAGGCAUGUCAC”, the “apparent Kd” value by setting is: under setting [1], 15.5 nM; under setting [2], 27.8 nM.

With “AAUGUCUGAGGAUAUCGAAUAGUGUACAUGAGGAUCACCCAUGUUUUUAUUAGUAUAUUACGAGAAGGCAGUGGAA”, the “apparent Kd” value was determined as 17.8 nM under setting [1] and 14.8 nM under setting [2].

In the case of “AAUUGUUUCUGAGGAUAUCAGUAGUAUGCUUUUUGAGAAGGCAGUACAUGAGGAUCACCCAUGUUGUGGUUUGAUAGAAUGAUA”, the “apparent Kd” value was found to be 193 nM under setting [3] and 182 nM under setting [4].

Take “UUAACAUGAGGAUCACCCAUGUAUAGAUCGGUUAAUAGAAGUGAGGAUAUGCUUAAAUUCAGGUAGCAGAAGGCACUGGGUACU”: the “apparent Kd” value reads like this: under setting [3], 26.9 nM; under setting [4], 29.9 nM.

As for “UUUUAACAUGAGGAUCACCCAUGUGAGGAUAUCGAAUUUUUUAUUAAUAUUAAUAAAACGAGAAGGCACAUUUU”, the “apparent Kd” value reads like this: under setting [1], 63.1 nM; under setting [2], 70.2 nM.

“GGAUCACGAGGAUAUCGAUUUUAGUACAUGAGGAUCACCCAUGUUGUCCAGGUCUCGAUUCGAGAAGGCGUGAUUC”: the “apparent Kd” value came out at 36.6 nM under setting [1] and 59.2 nM under setting [2].

In the case of “UGUUGUAUUACAGGAUAUCUAUUGUUAUUAUUUAGAGAAGGGUAUUCACAUGAGGAUCACCCAUGUAUAUACGAGGAAGUUGUG”, the “apparent Kd” value was determined as 45.3 nM under setting [3] and 45.5 nM under setting [4].

Consider “CGAGGGUGGGACCCACGCUUUCGACAUGAGGAUCACCCAUGUAAGGAUAUCGCGGCCUACCAUAGCGAGAAGGUACGUGCGGGU”, for which the “apparent Kd” value under setting [1] was 13 nM and the “apparent Kd” value under setting [2] is 25.9 nM.

For “AGUGUCAUCGAGAAGGCCUCAACAUGAGGAUCACCCAUGUUGCAAAAUGGGAGGAUAUCGAAAAAACAGCUACGUUUCGUAGCA”, the “apparent Kd” value reads like this: under setting [3], 22.6 nM; under setting [4], 5.17 nM.

Take “GUACCUUAUGAGAAGGCGAUCAUAAAACGUGAUCGAGGAUAUCAUGAAAACAUGAGGAUCACCCAUGUAUGGGUAUUAUGGUAC”: the “apparent Kd” value under setting [3] worked out at 36 nM and the “apparent Kd” value under setting [4] was 19.3 nM.

Regarding “GUCAGCUCGUGAGGAUAUACAUAAUCCUAAGAUCACAUGAGGAUCACCCAUGUAGAAGGCACGAGCUGAUAAGCACGAAAGUGC”, the “apparent Kd” value under setting [1] is 8.89 nM and the “apparent Kd” value under setting [2] is 50.2 nM.

Take “AGAUAACAUGUAGGAUAUCGAGGCCUGAGGCCUCGAGAAGGACAUGAGGAUCACCCAUGUUUGCCGAGCAUGGAAUCACGCACU”: the “apparent Kd” value reads like this: under setting [1], 18.4 nM; under setting [2], 54.6 nM.

“UUAAAUCAUGUAGGAUAUGCAUGGCGAAGCUACGCAGAAGGACAUGAGGAUCACCCAUGUUAUAGCUACCGAUAAAGGUGGCAA”: the “apparent Kd” value reads like this: under setting [1], 84.3 nM; under setting [2], 214 nM.

Take “AUGAGGGAAGUAGGAUAUGAUCAAGACAUGAGGAUCACCCAUGUAAUGAGGGUGUGUGUCUUUGUUCAGAAGGACUUGUGUCAA”: the “apparent Kd” value stood at 46.4 nM under setting [1] and 52.6 nM under setting [2].

With “CGAGCUGCUGUGAGGAUAUACCUAUGGGUGCGUGGGUAGAAGGCACAUGAGGAUCACCCAUGUCCUGCAGCUCG”, the “apparent Kd” value by setting is: under setting [1], 255 nM; under setting [2], 344 nM.

As to “GUGACGAUGUAAGGAUAUGCUGAGGAUAACUCAGCAGAAGGUACAUGAGGAUCACCCAUGUAACGUCACAAUAAUAAUAAUAAU”, the “apparent Kd” value runs as follows: under setting [1], 12.3 nM; under setting [2], 22.9 nM.

Take “AUUAAACAUGAGGAUCACCCAUGUCAACAAAGUCGAGGAUAUGGGCAAAUAAAAUAAGAACCAGAAGGCGAAUAAU”: the “apparent Kd” value came out at 259 nM under setting [3] and 38 nM under setting [4].

In the case of “CGCUACGUUUCGUAGCAGUGUCAUCGAGAAGGCCCUGACAUGAGGAUCACCCAUGUUAAAACACAGGAGGAUAUCGAUGAUACA”, the “apparent Kd” value under setting [3] worked out at 4.39 nM and the “apparent Kd” value under setting [4] was determined as 4.56 nM.

Regarding “AGUGCGUAUGUGAGGAUAUGCUGGUCCUUGGAUCAGCAGAAGGCACAUGAGGAUCACCCAUGUGGUGUCGUACA”, the “apparent Kd” value was 342 nM under setting [1] and 24.9 nM under setting [2].

“UUGGACGUCGAAGGAUAUGUAGGAUAUUCCUACAUGAGGAUCACCCAUGUUGACAUGGAAGAAGGACAGAAGGACGAUGUCCAU”: the “apparent Kd” value by setting is: under setting [3], 479 nM; under setting [4], 6.78 nM.

Take “CAGCGAUAGCUGAACAAUCUAUCACAGGAUAUUCAUAAAACAUGAGGAUCACCCAUGUGAAAUUGGGAGAAGGGUGAUAGAUUG”: the “apparent Kd” value runs as follows: under setting [3], 10.8 nM; under setting [4], 5.04 nM.

Turning to “UCCACUGCUGAGAAGGGAUACGUUUGGGUCGCAUCAGGAUAUCGAUACAGUGCAGCAUGAGGACAUGAGGAUCACCCAUGUGUG”, the “apparent Kd” value reads like this: under setting [3], 140 nM; under setting [4], 29.5 nM.

Take “ACUUUACGAGGAUAUACUGUCGGGCCUCGGGCGUCCCUGCGACAUGAGGAUCACCCAUGUAGAAGGCGUUUACU”: the “apparent Kd” value reads like this: under setting [1], 20.6 nM; under setting [2], 35.2 nM.

As for “GGGUAUAUCGGAGGAUAUCAUGUAAAUACAUGAGGAUCACCCAUGUCGAUGGAGACAUCGGAGAUUGAGAAGGCCGAUGUACCG”, the “apparent Kd” value reads like this: under setting [3], 163 nM; under setting [4], 9.34 nM.

Consider “GGGUACAUCGGAGGAUAUCAUGUAAAUACAUGAGGAUCACCCAUGUGGAUGGAGACAUCGGAGAUUGAGAAGGCCGAUGUACCG”, for which the “apparent Kd” value by setting is: under setting [3], 10.9 nM; under setting [4], 5.56 nM.

“AACGAGCAGUAGAAGGGAUGUCUACGGACAUGAGGAUCACCCAUGUUGUGACUCCGAAAGGAGCGUCAGGAUAUACUGCUCAAA”: the “apparent Kd” value reads like this: under setting [3], 8.13 nM; under setting [4], 6.15 nM.

“AAUGCGGCAGGAUAUACAUGAGGAUCACCCAUGUAGAUCAGAUAUAUGGUCGAGCCAUGUAGAAGGGCCGCAAA”: the “apparent Kd” value is, setting by setting: under setting [1], 30.8 nM; under setting [2], 110 nM.

In the case of “UUAGGCGACCAGAAGGGUGACAUGAGGAUCACCCAUGUAGAUGUGUUCCCGCUUGGGAGCCGUCCACAGGAUAUGGUUGGUUAG”, the “apparent Kd” value under setting [3] is 35.7 nM and the “apparent Kd” value under setting [4] worked out at 16.8 nM.
